Where two headings read alike, the source gives them in different places.
Key:
Assay type in all cases: binding
[1] = target: T1, AD brain homogenates (mixed 3R/4R-tau) (Homo sapiens, UniProt P10636); test: Competition
[2] = target: T2, PSP brain homogenates (4R-tau aggregates) (Homo sapiens, UniProt P10636); test: Competition
Summary of the method: (§1)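 Post-mortem human brain homogenate in PBS pH 7.0, 100 μg tissue/mL final, with ~1 nM tritiated radioligand and unlabelled test compound at 0.1–1000 nM (0.25% DMSO final for non-Enamine compounds). Incubated 60 min at room temperature, then GF/B filtration, four PBS washes and scintillation counting. Full inhibition was taken as counts displaced by 1 μM unlabelled radioligand. Triplicates at each concentration.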

[3] = target: T3, CBD brain homogenates (4R-tau aggregates) (Homo sapiens, UniProt P10636); test: Competition
Summary of the method: as §1

[4] = target: T1, AD brain homogenates (mixed 3R/4R-tau); test: Competition; remark: listed apart in the source
[5] = target: T2, PSP brain homogenates (4R-tau aggregates); test: Competition; remark: listed apart in the source
Summary of the method: as §1

[6] = target: T1, AD brain homogenates (mixed 3R/4R-tau); test: Competition; remark: listed apart in the source
[7] = target: T2, PSP brain homogenates (4R-tau aggregates); test: Competition; remark: listed apart in the source
Summary of the method: as §1

[8] = target: T3, CBD brain homogenates (4R-tau aggregates); test: Competition; remark: listed apart in the source
Summary of the method: as §1

[9] = target: T1, AD brain homogenates (mixed 3R/4R-tau); test: Single concentration; conditions: 300 nM unlabeled compound
[10] = target: T2, PSP brain homogenates (4R-tau aggregates); test: Single concentration; conditions: 300 nM unlabeled compound
Summary of the method: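 A PSP homogenate (100 μg tissue/mL) was run with ~1 nM [3H]-ligand as in the Ki assay, with a single 300 nM test compound, 60 min at room temperature, then filtered and counted. 0% was specific binding with no competitor; 100% was nonspecific binding at 1 μM unlabelled radioligand. The % value is […] divided by the 0%−100% count difference, ×100. Run in triplicate.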

[11] = target: T1, AD brain homogenates (mixed 3R/4R-tau); test: Competition; remark: listed apart in the source
[12] = target: T2, PSP brain homogenates (4R-tau aggregates); test: Competition; remark: listed apart in the source
Summary of the method: as §1

[13] = target: T3, CBD brain homogenates (4R-tau aggregates); test: Competition; remark: listed apart in the source
Summary of the method: as §1

[14] = target: aggregated amyloid-beta (Aβ) in AD tissue (Homo sapiens, UniProt P05067); test: Competition
Summary of the method: as §1

T2 sequence (P10636 1-441 isoform P10636-8): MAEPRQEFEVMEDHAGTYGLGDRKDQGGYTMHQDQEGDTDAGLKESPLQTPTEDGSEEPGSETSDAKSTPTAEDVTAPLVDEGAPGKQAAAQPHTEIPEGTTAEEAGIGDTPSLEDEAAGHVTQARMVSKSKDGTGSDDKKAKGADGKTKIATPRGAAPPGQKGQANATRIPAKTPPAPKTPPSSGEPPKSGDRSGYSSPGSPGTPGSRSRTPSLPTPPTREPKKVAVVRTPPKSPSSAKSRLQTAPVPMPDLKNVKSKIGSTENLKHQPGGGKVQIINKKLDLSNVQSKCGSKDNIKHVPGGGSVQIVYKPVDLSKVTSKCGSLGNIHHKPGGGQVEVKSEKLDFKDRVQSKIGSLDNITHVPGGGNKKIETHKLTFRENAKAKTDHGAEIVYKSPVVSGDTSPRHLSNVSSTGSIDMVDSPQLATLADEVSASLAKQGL
T3 sequence (P10636 1-441 isoform P10636-8): as above
T1 sequence (P10636 623-758 limits assumed): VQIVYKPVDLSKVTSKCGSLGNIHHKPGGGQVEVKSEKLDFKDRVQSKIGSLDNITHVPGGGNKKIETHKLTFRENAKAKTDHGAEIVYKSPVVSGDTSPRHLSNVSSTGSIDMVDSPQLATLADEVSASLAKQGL
Chain of aggregated amyloid-beta (Aβ) in AD tissue (P05067 672-713): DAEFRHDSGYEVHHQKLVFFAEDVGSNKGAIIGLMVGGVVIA

Row | Compound | Ki [1] [µM] | Ki [2] [µM] | Ki [3] [µM] | Ki [4] [µM] | Ki [5] [µM] | other results
1 | CNc1ccc(/C=C/C=C/c2nc3ccc(OCC(O)CF)cc3s2)cn1 (centres unmarked) [PM-PBB3, reference compound] | 7.93 | > 10 | 1.54 | 0.015 | 0.018 | –
2 | OCC1CCN(c2ccc(-c3cc4cc(O)ccc4[nH]3)c(F)n2)CC1 [CBD-2115, 2-(2-fluoro-6-(4-(hydroxymethyl)piperidin-1-yl)pyridin-3-yl)-1H-indol-5-ol] | – | – | – | 0.745 | 0.52 | Ki [6]: 7.14 µM; Ki [7]: > 10 µM; Ki [8]: 2.93 µM
3 | O[C@@H]1CCN(c2ccc(-c3cc4ccc(F)cc4[nH]3)cn2)C1 [Compound 20] | – | – | – | 0.018 | 0.018 | –
4 | Nc1c(F)ccc2cnc(-n3ccc4ccncc43)cc12 [MK-6240] | – | – | – | 0.096 | 0.315 | –
5 | Oc1cccc2sc(-c3cnc(N4CCC(O)CC4)nc3)cc12 [Compound 6] | – | – | – | 0.012 | 0.022 | inhibition of [^3H]1, AD tissue [9]: > 65%; inhibition of [^3H]1, PSP tissue [10]: > 65%
6 | Fc1ccc2cc(-c3cnc(N4CCOCC4)nc3)[nH]c2c1 [Compound 21, 4-(5-(6-fluoro-1H-indol-2-yl)pyrimidin-2-yl)morpholine] | 0.27 | 0.27 | 0.23 | – | – | Ki [11]: 0.1 µM; Ki [12]: 0.093 µM; Ki [13]: 0.11 µM; Ki [14]: 0.062 ± 0.003 µM
7 | O=C1CCN(c2ncc(-c3cc4ccccc4[nH]3)cn2)CCN1 [Compound 19] | – | – | – | 0.021 | 0.022 | –
8 | OC1CCN(c2ncc(-c3cc4ccc(F)cc4[nH]3)cn2)CC1 [Compound 1, 1-(5-(6-fluoro-1H-indol-2-yl)pyrimidin-2-yl)piperidin-4-ol] | 0.27 | 0.25 | 0.21 | – | – | Ki [11]: 0.08 µM; Ki [12]: 0.095 µM; Ki [13]: 0.071 µM; Ki [14]: 0.142 ± 0.005 µM
9 | Fc1ccc(-c2ccc3c(c2)[nH]c2ccncc23)cn1 [Tauvid] | – | – | – | > 1 | > 1 | –
10 | Fc1cc(-c2ccc3c(n2)[nH]c2ccncc23)ccn1 [PI-2620] | – | – | – | 0.058 | 0.089 | –

From PMC10424182 (Journal of Medicinal Chemistry, 2023)
